Published values pooled from the literature.
Protocols differ between the studies behind these lines.
SIRT6: NAD-dependent protein deacylase sirtuin-6 (SIRT6, Homo sapiens, UniProt Q8N6T7)
HTR7: 5-hydroxytryptamine receptor 7 (HTR7, Homo sapiens, UniProt P34969)
PKM: Pyruvate kinase PKM (PKM, Homo sapiens, UniProt P14618)
OR5K1 A2T/T15M/Y193C: OR5K1 (Homo sapiens, UniProt Q8NHB7, A2T/T15M/Y193C)
CDK2: Cyclin-dependent kinase 2 (CDK2, Homo sapiens, UniProt P24941)
FLT4: Vascular endothelial growth factor receptor 3 (FLT4, Homo sapiens, UniProt P35916)
STAT3: Signal transducer and activator of transcription 3 (STAT3, Homo sapiens, UniProt P40763)
HTR6: 5-hydroxytryptamine receptor 6 (HTR6, Homo sapiens, UniProt P50406)
OR5K1: OR5K1 (Homo sapiens, UniProt Q8NHB7)

Compound | target | test | setting | quantity | result
COc1cccc(Sc2ccc(CONC(=O)c3ccc(C(N)=O)cc3)cc2C(F)(F)F)c1 | SIRT6 | enzyme activity, inhibitor, fluorescence |  | IC50 | 1.12 µM
CC(=O)N[C@H](C(=O)N[C@@H](CC(N)=O)C(=O)N[C@@H](CCCCN)C(=O)N1CCC[C@H]1C(=O)N[C@@H](CC(C)C)C(=O)N1CCC[C@H]1C(=O)N1CCC[C@H]1C(=O)N[C@@H](CC(C)C)C(=O)N1CCC[C@H]1C(=O)N[C@H](C(=O)N[C@@H](C)C(N)=O)C(C)C)C(C)C | Tyrosine-protein kinase Fyn, SH3 (FYN, Homo sapiens, UniProt P06241) | binding, ITC | pH 7 | Kd | 23.9 µM
CN1CCN(C2=Nc3cscc3/C(=C/C#N)c3cscc32)CC1 | HTR7 | ligand displacement, radioligand | cell membranes | Ki | 0.153 µM
Cc1cccc(CONC(=O)c2ccc(C(N)=O)cc2)c1 | SIRT6 | enzyme activity, inhibitor, fluorescence |  | IC50 | 3.94 µM
Cc1ccc(NS(=O)(=O)c2ccc3c(c2)CCC(=O)N3)cc1F | PKM | enzyme activity, activator |  | AC50 | 0.54 µM
CCc1nccnc1OC | OR5K1 A2T/T15M/Y193C | cAMP, agonist |  | EC50 | 578 µM
Cc1ccc(NS(=O)(=O)c2cc3c(cc2N[C@@H](C)CO)CCC(=O)N3)cc1Cl | PKM | enzyme activity, activator |  | AC50 | 6.1 µM
CN1C[C@H](CNC(=O)OCc2ccccc2)C[C@@H]2c3cccc4c3c(cn4C)C[C@H]21 | HTR7 | ligand displacement, radioligand | cell membranes | Ki | 0.016 µM
COc1cccc(OC)c1NS(=O)(=O)c1ccc(N/C=C2\C(=O)Nc3ccc4ncsc4c32)cc1 | CDK2 | binding |  | Kd | 0.179 µM
Nc1nc2c(ncn2[C@@H]2O[C@H](COP(=O)(O)OP(=O)(O)O)[C@@H](OP(=O)(O)OP(=O)(O)O)[C@H]2O)c(=O)[nH]1 | icd (Escherichia coli, UniProt P08200) | binding, ITC |  | Kd | 132 µM
CC1=C(/C=C/C2=CCC[C@@]3(C)[C@H]2CC[C@@H]3[C@@](C)(O)CCCC(C)C)C[C@@H](O)CC1 | Oxysterols receptor LXR-beta (NR1H2, Homo sapiens, UniProt P55055) | coactivator recruitment, agonist, TR-FRET |  | EC50 | 0.01 to 0.1 µM
Cc1ccc(C(=O)Nc2ccc(Oc3cc4cnn(C)c4cc3-c3cn[nH]c3)c(F)c2)c(=O)n1-c1ccc(F)cc1 | FLT4 | enzyme activity in cells, inhibitor |  | IC50 | > 0.316 µM
C[C@H](NC(=O)CNC(=O)[C@@H]1CCCN1C(=O)[C@@H]1CCCN1C(=O)[C@H](C)NC(=O)[C@H](CCC(N)=O)NC(=O)CNC(=O)[C@@H]1CCCN1C(=O)[C@H](Cc1ccc(O)cc1)NC(=O)[C@H](C)NC(=O)CNC(=O)[C@@H]1CCCN1C(=O)[C@@H]1CCCN1C(=O)[C@H](C)NC(=O)[C@H](CCC(N)=O)NC(=O)CNC(=O)[C@@H]1CCCN1C(=O)[C@H](Cc1ccc(OP(=O)(O)O)cc1)NC(=O)[C@H](C)NC(=O)CN)C(=O)O | STAT3 | binding, ITC | pH 7.5 | Kd | ~40 µM
Cc1ccc(NS(=O)(=O)c2cc3c(cc2-c2ccccc2)NC(=O)CO3)cc1C | PKM | enzyme activity, activator |  | AC50 | > 20 µM
CC(=O)N=S(=O)(O)c1ccc(N/C=C2\C(=O)Nc3ccc4ncsc4c32)cc1 | CDK2 | binding, ITC |  | Kd | 0.194 µM
Cc1nc2cc(OCCCCN3CCN(c4cccc(Cl)c4Cl)CC3)ccc2s1 | HTR6 | cell-free assay, radioligand |  | Ki | 0.72 µM
O=C(Nc1cc(C2CCCCC2)[nH]n1)c1ccc(Br)cc1 | CDK2 | binding |  | Kd | > 100 µM
Cc1ccc(NS(=O)(=O)c2cc3c(cc2Cl)CCC(=O)N3)cc1Cl | PKM | enzyme activity, activator |  | AC50 | 0.09 µM
COc1cccc(CONC(=O)c2ccc(C(N)=O)cc2)c1 | SIRT6 | enzyme activity, inhibitor, fluorescence |  | IC50 | 6.49 µM
Cc1cc(NS(=O)(=O)c2ccc3c(c2)CCC(=O)N3)ccc1Cl | PKM | enzyme activity, activator |  | AC50 | 0.56 µM

Compound | target | test | setting | quantity | result
Cc1cnc(-c2ccc(-c3ccc(NC(=O)Nc4c(F)cc(F)cc4F)cc3F)c3c2C(=O)NC3)[nH]1 | FLT4 | binding, competition with immobilised ligand |  | Kd | 0.016 µM
COc1ccc2c(Oc3ccc4c(C(=O)Nc5ccccc5N)cccc4c3)ccnc2c1 | Sodium channel protein type 5 subunit alpha (SCN5A, Homo sapiens, UniProt Q14524) | ion current, inhibitor |  | IC50 | > 10 µM
COc1cnccn1 | OR5K1 | cAMP, agonist |  | EC50 | > 1500 µM
O=C1CCc2cc(S(=O)(=O)Nc3ccc4ncccc4c3)ccc2N1 | PKM | enzyme activity, activator |  | AC50 | > 20 µM
O=C1c2ccccc2CCN1CCCCN1CCN(c2cccc(Cl)c2Cl)CC1 | HTR6 | ligand displacement, radioligand |  | Ki | 0.544 µM
CN1CCN(C2=Nc3ccccc3Oc3ccc(Cl)cc32)CC1 | HTR7 | ligand displacement, radioligand | cell membranes | Ki | 0.258 µM
NCCc1ccc(C(=O)NOCc2ccc(C(F)(F)F)cc2)cc1 | SIRT6 | enzyme activity, inhibitor, fluorescence |  | IC50 | 2.65 µM
CN(CC(=O)N(Cc1ccc2ccccc2c1)c1ccc(C(=O)O)c(O)c1)S(=O)(=O)c1c(F)c(F)c(F)c(F)c1F | STAT3 | ligand displacement, FP |  | Ki | 32.5 µM
Cc1cc(NS(=O)(=O)c2cc3c(cc2F)NC(=O)CC3)ccc1Cl | PKM | enzyme activity, activator |  | AC50 | 0.6 µM
CC(C)c1nc2cc(OCCCCN3CCN(c4cccc5c4OCCO5)CC3)ccc2s1 | HTR6 | cell-free assay, radioligand |  | Ki | 2.3 µM
C=Cc1cnccn1 | OR5K1 | cAMP, agonist |  | EC50 | > 1500 µM
CN(CC(=O)N(Cc1cc(C(C)(C)C)cc(C(C)(C)C)c1)c1ccc(C(=O)O)c(O)c1)S(=O)(=O)c1c(F)c(F)c(F)c(F)c1F | STAT3 | ligand displacement, FP |  | Ki | 37.5 µM
NC(=O)c1ccc(C(=O)NOCc2ccc(-n3cccn3)cc2)cc1 | SIRT6 | enzyme activity, inhibitor, fluorescence |  | IC50 | 2.23 µM
Cc1cnc(C)c(C)n1 | OR5K1 A2T/T15M/Y193C | cAMP, agonist |  | EC50 | 419 µM
N#Cc1ccc(CONC(=O)c2ccc(C(N)=O)cc2)cc1 | SIRT6 | enzyme activity, inhibitor, fluorescence |  | IC50 | 11.7 µM
CC(C)[C@@H](CC[C@@H](C)[C@H]1CC[C@H]2[C@@H]3[C@H](O)C[C@H]4C[C@@H](NCCCNCCCCNCCCN)CC[C@]4(C)[C@H]3CC[C@]12C)OS(=O)(=O)O | Receptor-type tyrosine-protein phosphatase R (PTPRR, Homo sapiens, UniProt Q15256) | enzyme activity, inhibitor |  | Ki | 25 µM
NC(=O)c1ccc(C(=O)NOCc2ccc(Nc3ccccc3)cc2)cc1 | SIRT6 | enzyme activity, inhibitor, fluorescence |  | IC50 | 2.61 µM
Cc1ccc(NS(=O)(=O)c2cc3c(cc2N[C@H](C)CO)NC(=O)CC3)cc1C | PKM | enzyme activity, activator |  | AC50 | 0.88 µM
CC(N)c1ccc(C(=O)NOCc2ccc(C(F)(F)F)cc2)cc1 (stereo not shown) | SIRT6 | enzyme activity, inhibitor, fluorescence |  | IC50 | 2.64 µM
Cc1cc2nc3c(=O)[nH]c(=O)nc-3n(C[C@H](O)[C@H](O)[C@H](O)COP(=O)(O)OP(=O)(O)OC[C@H]3O[C@@H](n4cnc5c(N)ncnc54)[C@H](O)[C@@H]3O)c2cc1C | Nucleolysin TIAR (Homo sapiens, UniProt Q01085) | binding | lysate | Kd | 0.011 µM
